{"source": "ChEMBL document CHEMBL2321735", "about": "“Synthesis and biological evaluation of halogenated curcumin analogs as potential nuclear receptor selective agonists” (Bioorg Med Chem, 2013)", "key": {"[1]": {"target": "T1, Vitamin D3 receptor (Homo sapiens) (UniProt P11473)", "T1 sequence (whole entry)": "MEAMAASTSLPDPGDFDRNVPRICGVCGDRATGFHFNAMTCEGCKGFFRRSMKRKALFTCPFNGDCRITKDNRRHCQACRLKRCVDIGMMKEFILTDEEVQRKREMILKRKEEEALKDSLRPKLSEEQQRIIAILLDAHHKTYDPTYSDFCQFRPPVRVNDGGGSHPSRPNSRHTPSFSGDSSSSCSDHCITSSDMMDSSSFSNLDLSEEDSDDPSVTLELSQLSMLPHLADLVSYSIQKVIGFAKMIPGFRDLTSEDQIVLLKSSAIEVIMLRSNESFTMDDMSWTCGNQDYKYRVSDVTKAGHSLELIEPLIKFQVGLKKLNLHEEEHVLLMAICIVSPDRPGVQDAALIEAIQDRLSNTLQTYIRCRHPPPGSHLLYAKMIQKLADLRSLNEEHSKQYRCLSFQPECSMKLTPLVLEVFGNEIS", "assay": "Agonist activity at human VDR expressed in human HCT116 cells assessed as CYP24A1 transcriptional activity at 20 to 40 uM after 24 hrs by luciferase reporter gene assay", "type": "cell-based", "conditions": "HCT-116", "method_in_brief": "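HCT-116 cells (DMEM, 10% FBS, 37 °C, 5% CO2) plated at 90,000 cells/well ~24 h before transfection with a firefly luciferase reporter carrying the natural human CYP24A1 promoter (2 VDREs) plus Renilla control. Treated 18 h after transfection with 3.75 x 10^-5 M compound, 10^-10 M 1,25D or DMSO for 24 h. Read-out is dual luciferase, firefly/Renilla x10,000. Triplicate wells.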"}, "[2]": {"target": "T1, Vitamin D3 receptor (Homo sapiens)", "assay": "Agonist activity at human VDR expressed in human HCT116 cells co-expressing VDRE assessed as XDR3 transcriptional activity at 20 to 40 uM after 24 hrs by luciferase reporter gene assay", "type": "cell-based", "conditions": "HCT-116", "method_in_brief": "(§1)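 HCT-116 cells were transfected with a firefly luciferase plasmid holding two copies of the CYP3A4 XDR3 VDRE, plus a Renilla control. From 18 h post-transfection they were exposed to 3.75 x 10^-5 M compound, 10^-10 M 1,25D or DMSO in complete medium for 24 h. Dual-luciferase firefly/Renilla ratio. Three independent experiments, triplicate wells, mean ± SD.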"}, "[3]": {"target": "T2, Retinoic acid receptor RXR-alpha (Homo sapiens) (UniProt P19793)", "T2 sequence (whole entry)": "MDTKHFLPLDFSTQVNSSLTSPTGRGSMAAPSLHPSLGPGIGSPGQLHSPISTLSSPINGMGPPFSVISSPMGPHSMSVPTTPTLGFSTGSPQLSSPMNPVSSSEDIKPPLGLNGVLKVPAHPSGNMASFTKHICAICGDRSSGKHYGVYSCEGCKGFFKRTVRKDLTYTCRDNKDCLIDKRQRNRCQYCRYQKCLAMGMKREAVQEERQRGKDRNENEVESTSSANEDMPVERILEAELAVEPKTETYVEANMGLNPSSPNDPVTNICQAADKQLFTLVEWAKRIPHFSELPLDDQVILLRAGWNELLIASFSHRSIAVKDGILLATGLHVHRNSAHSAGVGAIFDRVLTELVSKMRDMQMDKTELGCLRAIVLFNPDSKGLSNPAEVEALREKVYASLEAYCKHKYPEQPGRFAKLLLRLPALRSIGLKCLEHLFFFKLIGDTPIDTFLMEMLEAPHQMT", "assay": "Induction of RXRalpha-AD/RXRalpha-BD (unknown origin) homodimerization expressed in human HCT116 cells at 20 to 40 uM after 24 hrs by luciferase reporter gene assay", "type": "cell-based", "conditions": "HCT-116", "method_in_brief": "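RXR–RXR homodimerization was measured by M2H in HCT-116 cells transfected with RXRα-AD prey, RXRα-BD bait, pFR-luc and Renilla control. […] Firefly luciferase was normalized to Renilla. Three independent experiments, triplicate samples, SD.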"}, "[4]": {"target": "T1, Vitamin D3 receptor (Homo sapiens)", "assay": "Agonist activity at human VDR expressed in human HCT116 cells assessed as induction of recruitment of DRIP205 at 20 to 40 uM after 24 hrs by mammalian two hybrid system based luciferase reporter gene assay", "type": "cell-based", "conditions": "HCT-116", "method_in_brief": "(§2)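 M2H in HCT-116 used a VDR-AD prey with an SRC-1-BD or DRIP205-BD bait (50 ng each), 250 ng pFR-luc and 20 ng pRL-null per well. Cells were treated with 3.75 x 10^-5 M compound, 10^-10 M 1,25D or DMSO for 24 h. Firefly luciferase was normalized to Renilla. Duplicate experiments, triplicate samples, SD.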"}, "[5]": {"target": "T1, Vitamin D3 receptor (Homo sapiens)", "assay": "Agonist activity at human VDR expressed in human HCT116 cells assessed as induction of recruitment of SRC-1 at 20 to 40 uM after 24 hrs by mammalian two hybrid system based luciferase reporter gene assay", "type": "cell-based", "conditions": "HCT-116", "method_in_brief": "as §2"}, "Vitamin D3 receptor": {"target": "T3, Vitamin D3 receptor (Homo sapiens, UniProt P11473)", "T3 sequence (P11473 whole entry)": "T1 sequence (whole entry)", "assay": "Agonist activity at human VDR expressed in human HCT116 cells co-expressing VDRE assessed as XDR3 transcriptional activity after 24 hrs by luciferase reporter gene assay", "type": "cell-based, HCT-116", "method_in_brief": "as §1"}}, "note": "Calls of active or inactive are those of the source. The rule behind the calls is not given here.", "data": [{"smiles": "COc1cc(/C=C/C(=O)/C=C(O)/C=C/c2cc(Cl)c(O)c(OC)c2)cc(Cl)c1O", "values": [{"measurement": "Activity", "setting": "[1]", "result": "Active"}, {"measurement": "Activity", "setting": "[2]", "result": "Active"}, {"measurement": "Activity", "setting": "[3]", "result": "Active"}]}, {"smiles": "O=C(/C=C(O)/C=C/c1ccc(O)cc1F)/C=C/c1ccc(O)cc1F", "values": [{"measurement": "Activity", "setting": "[1]", "result": "inactive"}, {"measurement": "Activity", "setting": "[2]", "result": "inactive"}]}, {"smiles": "COc1cc(/C=C/C(=O)/C=C(O)/C=C/c2cc(F)c(O)c(OC)c2)cc(F)c1O", "values": [{"measurement": "Activity", "setting": "[2]", "result": "Active"}]}, {"smiles": "O=C(/C=C(O)/C=C/c1ccc(O)c(OC(F)(F)F)c1)/C=C/c1ccc(O)c(OC(F)(F)F)c1", "values": [{"measurement": "Activity", "setting": "[4]", "result": "Active"}, {"measurement": "Activity", "setting": "[1]", "result": "Active"}, {"measurement": "Activity", "setting": "[2]", "result": "Active"}, {"measurement": "Activity", "setting": "[5]", "result": "Active"}, {"measurement": "Activity", "setting": "[3]", "result": "Active"}]}, {"smiles": "O=C(/C=C(\\O)CCc1ccc(O)cc1F)CCc1ccc(O)cc1F", "values": [{"measurement": "Activity", "setting": "[1]", "result": "inactive"}, {"measurement": "Activity", "setting": "[2]", "result": "inactive"}]}, {"smiles": "COc1cc(CCC(=O)/C=C(\\O)CCc2cc(F)c(O)c(OC)c2)cc(F)c1O", "values": [{"measurement": "Activity", "setting": "[1]", "result": "inactive"}, {"measurement": "Activity", "setting": "[2]", "result": "inactive"}]}, {"smiles": "COc1cc(/C=C/C(=O)/C=C(O)/C=C/c2cc(I)c(O)c(OC)c2)cc(I)c1O", "values": [{"measurement": "Activity", "setting": "[4]", "result": "Active"}, {"measurement": "Activity", "setting": "[1]", "result": "Active"}, {"measurement": "Activity", "setting": "[2]", "result": "Active"}, {"measurement": "Activity", "setting": "[5]", "result": "Active"}, {"measurement": "Activity", "setting": "[3]", "result": "Active"}]}, {"smiles": "COc1cc(/C=C/C(=O)CC(=O)/C=C/c2ccc(O)c(OC)c2)ccc1O", "note": "[CURCUMIN]", "values": [{"measurement": "Activity", "setting": "[4]", "result": "Active"}, {"measurement": "Activity", "setting": "[1]", "result": "Active"}, {"measurement": "Activity", "setting": "[5]", "result": "Active"}, {"measurement": "EC50", "setting": "Vitamin D3 receptor", "result": 20, "unit": "µM"}]}, {"smiles": "COc1cc(/C=C/C(=O)/C=C(O)/C=C/c2cc(Br)c(O)c(OC)c2)cc(Br)c1O", "values": [{"measurement": "Activity", "setting": "[4]", "result": "Active"}, {"measurement": "Activity", "setting": "[1]", "result": "Active"}, {"measurement": "Activity", "setting": "[2]", "result": "Active"}, {"measurement": "Activity", "setting": "[5]", "result": "Active"}, {"measurement": "Activity", "setting": "[3]", "result": "Active"}]}, {"smiles": "O=C(/C=C(O)/C=C/c1ccc(O)c(Br)c1)/C=C/c1ccc(O)c(Br)c1", "values": [{"measurement": "Activity", "setting": "[1]", "result": "Active"}, {"measurement": "Activity", "setting": "[2]", "result": "Active"}, {"measurement": "Activity", "setting": "[3]", "result": "Active"}]}, {"smiles": "O=C(/C=C(O)/C=C/c1ccc(O)c(Cl)c1)/C=C/c1ccc(O)c(Cl)c1", "values": [{"measurement": "Activity", "setting": "[1]", "result": "Active"}, {"measurement": "Activity", "setting": "[2]", "result": "Active"}, {"measurement": "Activity", "setting": "[3]", "result": "Active"}]}, {"smiles": "COc1cc(CCC(=O)/C=C(\\O)CCc2ccc(O)c(OC)c2)ccc1O", "values": [{"measurement": "Activity", "setting": "[2]", "result": "Active"}]}]}
